Results on one compound are retold here after ChEMBL document CHEMBL4393654, “Discovery and Early Clinical Development of an Inhibitor of 5-Lipoxygenase Activating Protein (AZD5718) for Treatment of Coronary Artery Disease” (J Med Chem, 2019).

pIC50: −log10 of the molar value. Calls of active or inactive are those of the source. The calls are words filed in the database; no cut-off is given here. Bounds are passed on as bounds.

In assay [1] the test system is Canis familiaris. As to the kind of experiment: Ex vivo inhibition of FLAP in Beagle dog assessed as reduction in ionophore-stimulated LTB4 production at 0.02 to 0.2 mg/kg, po administered daily for 3 consecutive days measured 24 hrs post-last dose by LC-MS/MS analysis. In kind it is functional, organism-based. The note with it: Canis lupus familiaris. In a few lines: (§1)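 Beagle dogs were given oral doses once daily for 3 consecutive days at 0.02, 0.09 or 0.2 mg/kg (n=3 per dose). Blood was stimulated ex vivo with calcium ionophore, and LTB4 production was measured during dosing and up to 24 h after the last dose. Results were baseline-corrected, plotted with plasma concentration and reported as medians.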

The target of assay [2] is Prostaglandin G/H synthase 1 (Homo sapiens) (UniProt P23219). As to the kind of experiment: Activity at COX1 in human whole blood assessed as effect on […] production by EIA. It counts as tissue-based.
Assay [3] has as its system Canis familiaris. Description: Ex vivo inhibition of FLAP in Beagle dog assessed as reduction in LTE4 level in urine at 0.09 to 0.2 mg/kg, po administered daily for 3 consecutive days measured 24 hrs post-last dose by colorimetric method. It counts as functional, Canis lupus familiaris. In a few lines: (§2)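 Urinary LTE4 was measured at baseline and over the final 24 h of dosing in beagle dogs given oral doses once daily for 3 consecutive days (0.02, 0.09 or 0.2 mg/kg, n=3 per dose). Dogs with baseline uLTE4 below the LOQ were excluded. Inhibition was expressed relative to each dog's own baseline.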

Assay [4] has as its system Canis familiaris. Description: Ex vivo inhibition of FLAP in Beagle dog assessed as reduction in LTE4 level in urine at 0.02 mg/kg, po administered daily for 3 consecutive days measured 24 hrs post-last dose by colorimetric method relative to control. In kind it is functional. The note with it: Canis lupus familiaris. In a few lines:
as §2

Assay [5] relates to Homo sapiens. As to the kind of experiment: Suppression of urine LTE4 level in po dosed human administered as single dose. It counts as functional, organism-based. In short, it runs like this:
(§3)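 Endogenous urinary LTE4 measured relative to baseline in healthy volunteers. Subjects received an oral suspension as single doses of 25–1200 mg, or 60–600 mg once daily for 10 days.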

Assay [6] relates to Canis familiaris. Description: Ex vivo inhibition of FLAP in Beagle dog assessed as reduction in ionophore-stimulated LTB4 production at 0.9 mg/kg, po measured within 2.5 hrs relative to control. It counts as functional, Canis lupus familiaris. In a few lines: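 Two beagle dogs were given a single oral dose of 0.9 mg/kg. LTB4 production in calcium ionophore-stimulated blood was followed ex vivo over time and compared with pre-dose baseline.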

Assay [7] has as its system Canis familiaris. Description: Ex vivo inhibition of FLAP in Beagle dog assessed as reduction in ionophore-stimulated LTB4 production at 0.18 mg/kg, po on day1 and 0.09 mg/kg, po on day 3 measured after 4 to 9 hrs relative to control. It counts as functional, Canis lupus familiaris. In a few lines: (§4)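 Two beagle dogs were given two oral doses 48 h apart: 0.18 mg/kg on day 1 and 0.09 mg/kg on day 3. LTB4 production in calcium ionophore-stimulated blood was followed ex vivo after each dose, including 48 h after the second dose, and compared with baseline.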

In assay [8] the test system is Homo sapiens. As to the kind of experiment: Suppression of calcium ionophore-stimulated LTB4 production in po dosed human blood administered daily for 10 days. It counts as functional, organism-based. In a few lines: (§5)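 Fresh blood drawn from healthy volunteers dosed with an oral suspension. Single doses were 25–1200 mg (SAD). Multiple dosing was 60, 180, 300 or 600 mg once daily for 10 days (MAD). LTB4 was measured after ex vivo calcium ionophore stimulation, relative to baseline.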

Another assay concerns HepG2. As to the kind of experiment: Cytotoxicity against human HepG2 cells assessed as reduction in ATP depletion in presence of glucose/galactose. It counts as cell-based.
For a further assay, the species on record is Canis lupus familiaris. Description: Inhibition of FLAP in dog whole blood assessed as reduction in calcium ionophore-stimulated LTB4 production. In kind it is tissue-based.
The target of assay [9] is T1, Arachidonate 5-lipoxygenase-activating protein (Homo sapiens) (UniProt P20292).
T1 sequence (whole entry): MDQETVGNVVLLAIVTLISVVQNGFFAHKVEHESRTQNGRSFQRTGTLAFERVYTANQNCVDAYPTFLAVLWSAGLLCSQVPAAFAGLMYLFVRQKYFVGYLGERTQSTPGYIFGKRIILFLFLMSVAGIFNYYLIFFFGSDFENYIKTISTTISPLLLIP
Description: Inhibition of FLAP in human whole blood assessed as reduction in calcium ionophore-stimulated LTB4 production preincubated for 4 hrs followed by calcium ionophore stimulation and measured after 20 mins by EIA. In kind it is tissue-based. In a few lines: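 Fresh human whole blood was incubated with compound for 4 h, then stimulated with calcium ionophore, and LTB4 production was measured as the 5-LO pathway read-out. IC50 was also converted to a free value: IC50 × (Fu/100), where Fu = 100 − human plasma protein binding (%).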

Assay [10] deals with Homo sapiens. As to the kind of experiment: Suppression of calcium ionophore-stimulated LTB4 production in human assessed as Cmin required to show >80% reduction in plasma LTB4 levels at 60 to 1200 mg, po administered as single dose measured after 24 hrs. In kind it is functional.
The test system of assay [11] is Canis familiaris. As to the kind of experiment: Ex vivo inhibition of FLAP in po dosed Beagle dog assessed as reduction in ionophore-stimulated LTB4 production. It counts as functional, Canis lupus familiaris.
For assay [12], the system named is Homo sapiens. Description: Suppression of urine LTE4 level in po dosed human administered daily for 10 days. It counts as functional, organism-based. In a few lines: as §3
Assay [13] has as its system Canis familiaris. Description: Ex vivo reversible inhibition of FLAP in Beagle dog assessed as reduction in ionophore-stimulated LTB4 production at 0.18 mg/kg, po on day1 and 0.09 mg/kg, po on day 3 measured after 48 hrs. It counts as functional, organism-based. The note with it: Canis lupus familiaris. In short, it runs like this:
as §4

Assay [14] concerns Canis familiaris. As to the kind of experiment: Ex vivo inhibition of FLAP in po dosed Beagle dog assessed as reduction in ionophore-stimulated LTB4 production administered daily for 3 consecutive days measured during compound dosing by LC-MS/MS analysis. To be noted: Canis lupus familiaris. It counts as functional, organism-based. In short, it runs like this: as §1
A further assay relates to THP-1. As to the kind of experiment: Cytotoxicity against human THP1 cells assessed as reduction in cell viability measured after 48 hrs by resazurin assay. It counts as cell-based. To be noted: THP-1, 48 h.
Assay [15] deals with T2, Prostaglandin G/H synthase 2 (Homo sapiens) (UniProt P35354).
T2 sequence (whole entry): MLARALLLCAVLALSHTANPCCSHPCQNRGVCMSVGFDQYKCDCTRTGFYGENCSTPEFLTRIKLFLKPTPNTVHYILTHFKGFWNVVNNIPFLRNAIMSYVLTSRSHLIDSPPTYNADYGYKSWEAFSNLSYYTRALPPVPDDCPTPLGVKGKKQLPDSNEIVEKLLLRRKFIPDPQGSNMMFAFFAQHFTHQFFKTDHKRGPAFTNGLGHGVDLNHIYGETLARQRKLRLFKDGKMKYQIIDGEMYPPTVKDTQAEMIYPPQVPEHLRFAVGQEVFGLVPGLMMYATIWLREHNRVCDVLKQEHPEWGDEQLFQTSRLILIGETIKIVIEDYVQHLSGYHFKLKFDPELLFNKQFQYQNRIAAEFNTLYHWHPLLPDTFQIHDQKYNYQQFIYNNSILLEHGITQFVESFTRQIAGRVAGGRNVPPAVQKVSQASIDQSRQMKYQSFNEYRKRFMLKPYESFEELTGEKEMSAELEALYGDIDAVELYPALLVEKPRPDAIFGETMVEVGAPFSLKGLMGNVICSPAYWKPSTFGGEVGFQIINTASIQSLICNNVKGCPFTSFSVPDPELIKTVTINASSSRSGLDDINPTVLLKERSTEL
Description: Activity at COX2 in human whole blood assessed as effect on LPS-induced PGE2 production preincubated for 15 mins followed by LPS-stimulation and measured after overnight incubation by EIA. In kind it is tissue-based.

In assay [16] the test system is Homo sapiens. As to the kind of experiment: Suppression of calcium ionophore-stimulated LTB4 production in po dosed human blood administered as single dose. It counts as functional, organism-based. In a few lines:
as §5

Sequence of Prostaglandin G/H synthase 1 (Homo sapiens) (P23219 whole entry): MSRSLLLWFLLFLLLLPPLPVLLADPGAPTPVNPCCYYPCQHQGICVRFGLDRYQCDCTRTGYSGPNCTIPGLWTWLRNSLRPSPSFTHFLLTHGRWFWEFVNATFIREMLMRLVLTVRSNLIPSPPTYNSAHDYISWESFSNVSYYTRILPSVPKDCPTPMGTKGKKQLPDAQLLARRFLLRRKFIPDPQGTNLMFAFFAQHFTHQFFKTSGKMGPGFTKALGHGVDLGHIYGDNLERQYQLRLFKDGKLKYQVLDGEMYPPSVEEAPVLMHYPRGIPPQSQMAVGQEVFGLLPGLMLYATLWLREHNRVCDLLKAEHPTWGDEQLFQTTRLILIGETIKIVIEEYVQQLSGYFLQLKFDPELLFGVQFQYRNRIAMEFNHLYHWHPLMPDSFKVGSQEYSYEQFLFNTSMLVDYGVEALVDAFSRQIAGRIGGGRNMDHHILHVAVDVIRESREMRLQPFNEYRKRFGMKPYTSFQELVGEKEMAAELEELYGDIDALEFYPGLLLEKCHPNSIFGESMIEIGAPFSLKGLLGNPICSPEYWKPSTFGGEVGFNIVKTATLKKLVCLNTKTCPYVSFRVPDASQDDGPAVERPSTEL

As to `Cc1cc(-c2ccc(C(=O)[C@@H]3CCCC[C@H]3C(=O)Nc3cnn4c3C(=O)NCC4)cc2)n[nH]1`, the inhibition result with Canis familiaris [1] is “inactive”. Further, the result in assay [2] and in assay [15] was inactive. Also, in the assay on Canis familiaris [3], the “inhibition (INH)” value was 100%. Further, the inhibition in vivo at 0.02 mg/kg with Canis familiaris [4] was 60%. Also, the Activity result in the assay on Homo sapiens [5], in the assay on Homo sapiens [8], with Homo sapiens [12] and in the assay on Homo sapiens [16] was “Dose-dependent effect” in each case. In addition, the “%max” value in the assay with Canis familiaris [6] and in the assay on Canis familiaris [7] was above 90% throughout. The pIC50 in the assay with HepG2 and with THP-1 was below 3.60 each time. Moreover, the fIC50 in the assay listed under Canis lupus familiaris is 1 nM; in [9], 2 nM; in the assay on Canis familiaris [11] it was 0.1 nM. In addition, the Cmin in the assay with Homo sapiens [10] is reported as above 15 nM. The inhibition result with Canis familiaris [13] is “Active”. Besides, the inhibition result with Canis familiaris [14] was “Dose-dependent effect”.
